The record followed here is ChEMBL document CHEMBL1914406, “Inhibitory effect of novel 5-O-acyl juglones on mammalian DNA polymerase activity, cancer cell growth and inflammatory response” (Bioorg Med Chem, 2011).

Molecules are shown by their SMILES. The source made the active and inactive calls. The calls are words filed in the database; no cut-off is given here.

The first data set relates to HCT-116. Description: Cytotoxicity against human HCT116 cells by WST-1 assay.
Conditions: not given
It counts as functional, cell-based. The method, boiled down:
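HCT116 colon carcinoma cells (ATCC) grown in McCoy's 5A with 10% FBS, penicillin and streptomycin, 37 °C, 5% CO2. Plated at 1 × 10⁴ cells/well together with compound, which was diluted from a 10 mM DMSO stock into medium (final 0.5% DMSO). Incubated 24 h. Viability read by WST-1, expressed relative to untreated cells.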
Background: Tetrazolium dyes change colour on reduction, which living cells bring about.
In the case of `CC/C=C\C/C=C\C/C=C\CCCCCCCC(=O)O` [LINOLENIC ACID], the result was inactive.
For `CC/C=C\C/C=C\C/C=C\C/C=C\C/C=C\C/C=C\CCC(=O)O` [DOCONEXENT], the result was inactive.
On the same count and under the same terms, then `CCCCCC(=O)O` [HEXANOATE], with “inactive”.
In the case of `CC(=O)O` [ACETIC ACID], the result was inactive.

For the next data set, the system named is RAW264.7. Description: Antiinflammatory activity in mouse RAW264.7 cells assessed as inhibition of LPS-induced TNFalpha secretion at 5 uM treated 30 mins before LPS challenge measured after 24 hrs by ELISA. It counts as functional, cell-based.
Conditions: not given
In outline:
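RAW264.7 cells in MEM with 4.5 g/L glucose, 10% FCS, 5 mM L-glutamine, at 37 °C in 5% CO2. Seeded at 5 × 10⁴ cells/well and grown 24 h. Compound (final 1 and 5 µM) given 30 min before 100 ng/mL LPS. After 24 h, TNF-α in the medium measured by ELISA, relative to the no-compound value (100%). Mean ± SE, n = 4.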
Background: ELISA stands for enzyme-linked immunosorbent assay.
In the case of `CC/C=C\C/C=C\C/C=C\CCCCCCCC(=O)O` [LINOLENIC ACID], the outcome was inactive.
Regarding `CC/C=C\C/C=C\C/C=C\C/C=C\C/C=C\C/C=C\CCC(=O)O` [DOCONEXENT], the outcome was inactive.
For the molecule `CCCCCC(=O)O` [HEXANOATE], the result was inactive.
On the same count and under the same terms, the value for `CC(=O)O` [ACETIC ACID] was “inactive”.

For a further data set, the system named is RAW264.7. Nature of the data set: Cytotoxicity against mouse RAW264.7 cells at 5 uM. It counts as cell-based. The note with it: raw264.7, 5 µM.
Consider `CC/C=C\C/C=C\C/C=C\CCCCCCCC(=O)O` [LINOLENIC ACID], for which the Activity entry is on record as “Non-toxic”.
For the molecule `CC/C=C\C/C=C\C/C=C\C/C=C\C/C=C\C/C=C\CCC(=O)O` [DOCONEXENT], the Activity entry was “Non-toxic”.
In the case of `CCCCCC(=O)O` [HEXANOATE], the Activity entry was “Non-toxic”.
The same measure, in the same setting: the value for `CC(=O)O` [ACETIC ACID] was “Non-toxic”.

Test system in a further data set: not listed separately
Nature of the data set: Cytotoxicity against mouse RAW264.7 cells. The note with it: read-out: LD50 (the source's name). It counts as cell-based.
Take `CC/C=C\C/C=C\C/C=C\CCCCCCCC(=O)O` [LINOLENIC ACID]: the CC50 was > 10 µM.
Regarding `CC/C=C\C/C=C\C/C=C\C/C=C\C/C=C\C/C=C\CCC(=O)O` [DOCONEXENT], the CC50 is > 10 µM.
As to `CCCCCC(=O)O` [HEXANOATE], the CC50 was > 10 µM.
`CC(=O)O` [ACETIC ACID]: the CC50 was > 10 µM.

In the next data set the test system is Mus musculus. Nature of the data set: Antiinflammatory activity in mouse assessed as inhibition of TPA-induced mouse ear edema at 500 ug/ear administered 30 mins before TPA challenge measured after 7 hrs relative to untreated control. It counts as functional, organism-based.
Conditions: not given
In outline:
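Compound (500 µg) applied to one mouse ear; 30 min later TPA (0.5 µg) applied to both ears. Edema scored after 7 h and expressed as percentage of edema. Mean ± SE, n = 6.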
`CC/C=C\C/C=C\C/C=C\CCCCCCCC(=O)O` [LINOLENIC ACID]: the outcome was inactive.
Same read-out and setting: the value for `CC/C=C\C/C=C\C/C=C\C/C=C\C/C=C\C/C=C\CCC(=O)O` [DOCONEXENT] was “inactive”; that for `CCCCCC(=O)O` [HEXANOATE] was “inactive”.
Consider `CC(=O)O` [ACETIC ACID], for which the outcome was inactive.

The target in a further data set is T1, DNA polymerase lambda (Homo sapiens) (UniProt Q9UGP5).
T1 sequence (whole entry): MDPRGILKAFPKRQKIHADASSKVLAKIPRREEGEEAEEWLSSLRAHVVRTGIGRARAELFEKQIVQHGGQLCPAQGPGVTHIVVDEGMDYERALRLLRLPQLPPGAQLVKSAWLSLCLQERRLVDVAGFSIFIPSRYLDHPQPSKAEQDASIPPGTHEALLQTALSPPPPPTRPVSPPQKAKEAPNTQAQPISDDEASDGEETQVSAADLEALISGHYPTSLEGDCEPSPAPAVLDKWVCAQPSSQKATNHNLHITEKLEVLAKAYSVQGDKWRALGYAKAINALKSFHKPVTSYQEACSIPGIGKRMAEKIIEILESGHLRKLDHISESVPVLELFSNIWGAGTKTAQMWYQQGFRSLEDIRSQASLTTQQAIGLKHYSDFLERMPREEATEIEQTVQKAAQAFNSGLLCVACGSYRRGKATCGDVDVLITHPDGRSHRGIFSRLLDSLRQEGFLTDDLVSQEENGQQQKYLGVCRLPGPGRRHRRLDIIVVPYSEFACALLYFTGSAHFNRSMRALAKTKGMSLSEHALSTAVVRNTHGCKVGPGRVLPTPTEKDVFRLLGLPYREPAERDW
Nature of the data set: Inhibition of recombinant His-tagged human DNA polymerase lambda using poly(dA)/oligo(dT)18 (A/T = 2/1) and dTTP as the DNA template-primer and nucleotide substrate at 10 uM after 60 mins.
Conditions: not given
The method, boiled down: (§1)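 Compound in DMSO, sonicated 30 s. Premixed 0 °C, 10 min with enzyme (0.05 units) in 50 mM Tris-HCl pH 7.5, 1 mM DTT, 50% glycerol, 0.1 mM EDTA, then added to standard reaction mixture. Template-primers: poly(dA)/oligo(dT)18 (2/1) for pols, oligo(dT)18 for TdT, poly(rA)/oligo(dT)18 for HIV-1 RT, with [3H]dTTP. 60 min at 37 °C (Taq 74 °C). Activity relative to no-inhibitor control; mean ± SE of three experiments.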
For the molecule `CC/C=C\C/C=C\C/C=C\CCCCCCCC(=O)O` [LINOLENIC ACID], the inhibition result is “inactive”.
Turning to `CC/C=C\C/C=C\C/C=C\C/C=C\C/C=C\C/C=C\CCC(=O)O` [DOCONEXENT], the inhibition entry was “inactive”.
Turning to `CCCCCC(=O)O` [HEXANOATE], the inhibition entry is “inactive”.
Still for that read-out and setting: the value for `CC(=O)O` [ACETIC ACID] was “inactive”.

The species entered for the next data set is Bos taurus. Nature of the data set: Inhibition of calf DNA polymerase alpha using poly(dA)/oligo(dT)18 (A/T = 2/1) and dTTP as the DNA template-primer and nucleotide substrate at 10 uM after 60 mins.
Conditions: not given
In outline: as §1
As for `CC/C=C\C/C=C\C/C=C\CCCCCCCC(=O)O` [LINOLENIC ACID], the inhibition result was “inactive”.
Consider `CC/C=C\C/C=C\C/C=C\C/C=C\C/C=C\C/C=C\CCC(=O)O` [DOCONEXENT], for which the inhibition result was “inactive”.
For `CCCCCC(=O)O` [HEXANOATE], the inhibition entry was “inactive”.
The same measure, in the same setting: the value for `CC(=O)O` [ACETIC ACID] was “inactive”.

Another data set is filed under the species Homo sapiens. Nature of the data set: Inhibition of histidine-tagged human DNA polymerase gamma using poly(dA)/oligo(dT)18 (A/T = 2/1) and dTTP as the DNA template-primer and nucleotide substrate at 10 uM after 60 mins.
Conditions: not given
The method, boiled down: as §1
On to `CC/C=C\C/C=C\C/C=C\CCCCCCCC(=O)O` [LINOLENIC ACID], for which the inhibition entry is “inactive”.
With `CC/C=C\C/C=C\C/C=C\C/C=C\C/C=C\C/C=C\CCC(=O)O` [DOCONEXENT], the inhibition entry is “inactive”.
Still for that read-out and setting: the value for `CCCCCC(=O)O` [HEXANOATE] was “inactive”.
On to `CC(=O)O` [ACETIC ACID], for which the inhibition entry is “inactive”.

Another data set has as its target T2, DNA polymerase kappa (Homo sapiens) (UniProt Q9UBT6).
T2 sequence (whole entry): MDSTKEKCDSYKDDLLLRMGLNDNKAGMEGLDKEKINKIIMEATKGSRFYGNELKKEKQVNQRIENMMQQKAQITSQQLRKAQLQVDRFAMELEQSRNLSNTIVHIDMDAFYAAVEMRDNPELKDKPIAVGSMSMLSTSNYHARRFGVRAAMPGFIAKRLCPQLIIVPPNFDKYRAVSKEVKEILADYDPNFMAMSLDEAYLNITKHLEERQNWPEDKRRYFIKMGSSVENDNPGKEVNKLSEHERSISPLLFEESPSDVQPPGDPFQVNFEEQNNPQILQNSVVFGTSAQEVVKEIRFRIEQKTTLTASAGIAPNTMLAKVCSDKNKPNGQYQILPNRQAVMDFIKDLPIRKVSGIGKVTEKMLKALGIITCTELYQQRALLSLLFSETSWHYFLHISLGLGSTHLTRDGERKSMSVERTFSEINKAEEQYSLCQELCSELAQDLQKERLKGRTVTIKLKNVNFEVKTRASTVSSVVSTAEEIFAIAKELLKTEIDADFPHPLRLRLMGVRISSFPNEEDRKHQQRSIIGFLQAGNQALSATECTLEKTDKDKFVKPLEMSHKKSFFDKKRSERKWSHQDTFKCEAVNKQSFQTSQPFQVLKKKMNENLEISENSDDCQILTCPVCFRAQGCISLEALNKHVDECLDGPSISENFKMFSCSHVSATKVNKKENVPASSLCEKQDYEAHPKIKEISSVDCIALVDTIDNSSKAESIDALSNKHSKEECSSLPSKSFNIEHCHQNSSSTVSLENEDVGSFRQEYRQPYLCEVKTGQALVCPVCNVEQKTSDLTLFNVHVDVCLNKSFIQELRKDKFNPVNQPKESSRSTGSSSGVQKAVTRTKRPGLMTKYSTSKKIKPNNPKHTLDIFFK
Description: Inhibition of C-terminal His6-tagged human DNA polymerase kappa (amino acids 1 to 560) using poly(dA)/oligo(dT)18 (A/T = 2/1) and dTTP as the DNA template-primer and nucleotide substrate at 10 uM after 60 mins.
Conditions: not given
As to `CC/C=C\C/C=C\C/C=C\CCCCCCCC(=O)O` [LINOLENIC ACID], the inhibition entry is “inactive”.
Consider `CC/C=C\C/C=C\C/C=C\C/C=C\C/C=C\C/C=C\CCC(=O)O` [DOCONEXENT], for which the inhibition entry is “inactive”.
`CCCCCC(=O)O` [HEXANOATE]: the inhibition result is “inactive”.
Take `CC(=O)O` [ACETIC ACID]: the inhibition result is “inactive”.

The species entered for the next data set is Bos taurus. Nature of the data set: Inhibition of calf DNA polymerase alpha using bovine deoxyribonuclease 1-treated DNA and dNTP as the DNA template-primer and nucleotide substrate at 10 uM after 60 mins.
Conditions: not given
For the molecule `CC/C=C\C/C=C\C/C=C\CCCCCCCC(=O)O` [LINOLENIC ACID], the inhibition result is “inactive”.
For the molecule `CC/C=C\C/C=C\C/C=C\C/C=C\C/C=C\C/C=C\CCC(=O)O` [DOCONEXENT], the inhibition result was “inactive”.
Same read-out and setting: the value for `CCCCCC(=O)O` [HEXANOATE] was “inactive”; that for `CC(=O)O` [ACETIC ACID] was “inactive”.

For another data set, the species on record is Homo sapiens. Description: Inhibition of histidine-tagged human DNA polymerase gamma using bovine deoxyribonuclease 1-treated DNA and dNTP as the DNA template-primer and nucleotide substrate at 10 uM after 60 mins.
Conditions: not given
In the case of `CC/C=C\C/C=C\C/C=C\CCCCCCCC(=O)O` [LINOLENIC ACID], the inhibition result was “inactive”.
Regarding `CC/C=C\C/C=C\C/C=C\C/C=C\C/C=C\C/C=C\CCC(=O)O` [DOCONEXENT], the inhibition entry is “inactive”.
The same measure, in the same setting: the value for `CCCCCC(=O)O` [HEXANOATE] was “inactive”; that for `CC(=O)O` [ACETIC ACID] was “inactive”.

The target of another data set is T2, DNA polymerase kappa (Homo sapiens). Nature of the data set: Inhibition of C-terminal His6-tagged human DNA polymerase kappa (amino acids 1 to 560) using bovine deoxyribonuclease 1-treated DNA and dNTP as the DNA template-primer and nucleotide substrate at 10 uM after 60 mins.
Conditions: not given
`CC/C=C\C/C=C\C/C=C\CCCCCCCC(=O)O` [LINOLENIC ACID]: the inhibition entry is “inactive”.
With `CC/C=C\C/C=C\C/C=C\C/C=C\C/C=C\C/C=C\CCC(=O)O` [DOCONEXENT], the inhibition entry is “inactive”.
As for `CCCCCC(=O)O` [HEXANOATE], the inhibition entry was “inactive”.
`CC(=O)O` [ACETIC ACID]: the inhibition entry was “inactive”.

A further data set has as its target T1, DNA polymerase lambda (Homo sapiens). Nature of the data set: Inhibition of recombinant His-tagged human DNA polymerase lambda using bovine deoxyribonuclease 1-treated DNA and dNTP as the DNA template-primer and nucleotide substrate at 10 uM after 60 mins.
Conditions: not given
Turning to `CC/C=C\C/C=C\C/C=C\CCCCCCCC(=O)O` [LINOLENIC ACID], the inhibition entry is “inactive”.
In the case of `CC/C=C\C/C=C\C/C=C\C/C=C\C/C=C\C/C=C\CCC(=O)O` [DOCONEXENT], the inhibition result was “inactive”.
As to `CCCCCC(=O)O` [HEXANOATE], the inhibition result is “inactive”.
On to `CC(=O)O` [ACETIC ACID], for which the inhibition result is “inactive”.
